Hits are enriched below; roughly 4.1% of the tested compounds scored in any of these assays.
FLuc inhib CS – counter-screen for luciferase assay inhibitors: firefly luciferase inhibition. P08659. ATPLite firefly luciferase biochemical luminescence, 10 min. inhibition, % at 10 µM. 200,000 tested, 1.5% active. AID 1006;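 active = inhibition above about 50% when tested at 10 µM, limit read from the data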
Target sequence (P08659 whole entry, looked up): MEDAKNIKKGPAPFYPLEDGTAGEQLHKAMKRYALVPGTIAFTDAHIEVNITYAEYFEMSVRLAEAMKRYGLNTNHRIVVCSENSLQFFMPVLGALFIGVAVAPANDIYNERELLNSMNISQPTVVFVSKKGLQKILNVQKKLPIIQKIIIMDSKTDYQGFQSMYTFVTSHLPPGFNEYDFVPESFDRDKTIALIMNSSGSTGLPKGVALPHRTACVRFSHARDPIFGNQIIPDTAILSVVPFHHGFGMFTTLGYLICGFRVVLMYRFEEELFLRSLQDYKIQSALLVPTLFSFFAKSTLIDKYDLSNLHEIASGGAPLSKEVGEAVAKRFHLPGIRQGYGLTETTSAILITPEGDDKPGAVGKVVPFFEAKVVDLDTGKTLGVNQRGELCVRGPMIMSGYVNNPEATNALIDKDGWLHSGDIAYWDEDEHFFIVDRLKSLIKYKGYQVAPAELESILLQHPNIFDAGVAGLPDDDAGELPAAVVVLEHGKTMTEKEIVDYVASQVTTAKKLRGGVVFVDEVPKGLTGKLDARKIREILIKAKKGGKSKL
FLuc act counter – affects firefly luciferase, flagging false hits in luciferase stimulation screens; P08659; ATPlite luciferase biochemical, luminescence, 10 min; 0 = ATP-free wells, 1 = DMSO control; activation factor at 10 µM; 200,000 tested, under 10 active; AID 1027;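 active = luciferase activation factor, scaled between plate controls, of at least 2 with compound at 10 µM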
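Assay system: Luciferase/luciferin detection reagent, cell-free biochemical luciferase assay / Also added: ATP substrate / Schedule: 10 min at ambient temperature / Measured by: luminescence measurement of luciferase light output / Benchmarks: low control with PBS replacing ATP, high control enzyme plus ATP without compound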
STAT1 activator – activators of IFN-gamma induced STAT1 signaling; 200,000 tested, 2.6% active; NIH 3T3 STAT1-luciferase reporter, luminescence; 100% = IFN-gamma alone, no compound; AID 932; activation (% of control), % at 5.5 µM;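 active = activation above the screen-wide mean activation plus 3 SD, cut at about 130% in these data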;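 also: raw ratio to IFN-gamma control signal so 100% means no change and 0% no light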
NF-kB neuron act – compounds increasing NF-kB expression in human neuronal cells | NF-kB reporter expression; hits give high values | fold change at 12.5 µM | 190,000 tested, 1.6% active | AID 1239; in the data active = fold change above about 3.3
APP 5'UTR act – APP 5'UTR luciferase reporter activation | activation, % at 2 µM | 190,000 tested, 1% active | SH-SY5Y APP 5'UTR luciferase reporter, luminescence; zero percent = DMSO vehicle wells | AID 1276;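 active = activation above a set limit, based on mean plus 3 SD of controls, cut at about 140% in these data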
An asterisk follows results filed as active; nt = not tested or not shown.

SMILES | FLuc inhib CS | FLuc act counter | STAT1 activator | NF-kB neuron act | APP 5'UTR act
O=C(Nc1c(C(=O)Nc2cccc(F)c2)oc2ccccc12)c1ccc2c(c1)OCO2 | 14 | 0.9 | 100 | 1.2 | 19
CN(Cc1ccccc1)S(=O)(=O)c1ccc(S(=O)(=O)N2CCN(CCC#N)CC2)cc1 | nt | nt | 99 | nt | 14
CCOC(=O)COc1cnc2ccccc2n1 | -3 | 1 | 104 | 1.2 | -22
COc1ccc(C(=O)Nc2ccccc2C(=O)N/N=C/c2cccc3ccccc23)cc1 | 97* | 0 | 65 | 4.2* | 101
O=C(c1cccc(-n2cnnn2)c1)N1CCOCC1 | -8 | 1.1 | 100 | 1.4 | 4
CC(=O)Nc1cc2ccccc2oc1=O | -3 | 1 | 108 | 1.5 | 12
COC(=O)c1cn(NC(=O)C2CCC(C)CC2)c(=O)c2ccccc12 (stereo not drawn) | -7 | 1.1 | 100 | 1 | 15
CC1=NOC(=O)/C1=C\c1ccc2c(c1)OCO2 | -4 | 1 | 102 | 0.93 | -16
Cc1ccc(Cc2cnc(NC(=O)c3ccco3)s2)cc1 | 44 | 0.6 | 117 | 7.4* | 128
COc1ccc(-c2cc(C(=O)Nc3nc4ccccc4s3)c3ccccc3n2)cc1OC | 1 | 1 | 103 | 0.58 | 16
Cc1ccc(O)c(NC(=S)NC(=O)/C=C/c2ccco2)c1 | -2 | 1 | 99 | 1.2 | 45
Cc1cnc(NC(=O)c2ccc(OCC3CCCO3)cc2)s1 (stereo not drawn) | 95* | 0 | 52 | 3.9* | 128
O=C(Oc1ccc(-c2ccccc2)cc1)N1CCCCC1 | 7 | 0.9 | 130* | 7* | 5
Cc1ccc(CNc2ncnc3c2cnn3-c2ccccc2)cc1 | 0 | 1 | 107 | 1.2 | 1
C=CCSc1n[nH]c(-c2ccc(OC)cc2)n1 | 20 | 0.8 | 140* | 2.6 | 56
COc1ccccc1Nc1nnc(SCC2CCCCO2)s1 (stereo not drawn) | 86* | 0.1 | 87 | 5.2* | 176*
C(=N\Nc1ccc2ccccc2n1)/c1ccc2c(c1)OCCO2 | 93* | 0.1 | 17 | 0.43 | 48
O=C(O/N=C1\CCCc2ccccc21)C1CC1 | 11 | 0.9 | 103 | 1.1 | 23
Cc1ccc(C(=O)n2ncn(C)c2=S)cc1 | -2 | 1 | 96 | 1.2 | 19
O=C(/C=C/c1ccc(Br)cc1)NC(=O)c1ccccc1O | 91* | 0.1 | 96 | 3.9* | 95
COCCNC(=S)N/N=C/c1ccc2c(c1)OCCO2 | 59* | 0.4 | 98 | 1.1 | -19
Cc1ccc(OCCOc2ccc(Br)cc2)c([N+](=O)[O-])n1 | 10 | 0.9 | 135* | 2.1 | 66
CCCCn1c(/N=C/c2ccc3c(c2)OCO3)nc2ccccc21 | 28 | 0.7 | 89 | 0.8 | 1
COC(=O)c1ccc2nc(-c3ccc4c(c3)OCO4)cn2c1 | 85* | 0.1 | 39 | 5* | 90
Cc1ccc(C(=O)Nc2cc3ccccc3oc2=O)cc1 | 87* | 0.1 | 12 | 1.1 | -66
SMILES | FLuc inhib CS | FLuc act counter | STAT1 activator | NF-kB neuron act | APP 5'UTR act
COc1ccc(C(=O)Nc2cc(Cl)ccc2OC(=O)c2ccc(OC)cc2)cc1 | -1 | 1 | 96 | 2.5 | 60
O=c1cc(CN2CCOCC2)c2c(ccc3ccccc32)o1 | -5 | 1 | 103 | 1.4 | -15
CCC(=O)Nc1cc(C(=O)OCC(=O)c2ccccc2)ccc1C | 16 | 0.8 | 144* | 0.72 | 47
O=C(COc1ccccc1)Nc1nnc(-c2ccc(Cl)s2)o1 | -4 | 1 | 102 | 1.1 | nt
COc1ccc2c(c1)c(=O)c(C(=O)O)c(-c1ccc3c(c1)OCO3)n2C | -4 | 1 | 106 | 1.3 | -10
COc1ccc(-c2cc(C(=O)N3CCN(c4ccccn4)CC3)c3ccccc3n2)cc1 | 80* | 0.2 | 108 | 1 | 69
Cc1ccc(NC(=O)COC(=O)CNC(=O)c2ccco2)cc1 | -1 | 1 | 100 | 0.89 | 15
Cc1ccc(S(=O)(=O)NCc2ccc(C(=O)NCCN(Cc3ccccc3)C(C)C)cc2)cc1 | -3 | 1 | 81 | 0.78 | -11
CC(=O)OCC(=O)N1N=C(c2ccc3ccccc3c2)CC1c1ccccc1 (stereo not drawn) | 1 | 1 | 139* | 1.5 | 55
COc1ccc(C2SCC(=O)N2CC23CC4CC(CC(C4)C2)C3)cc1 (stereo not drawn) | -9 | 1.1 | 97 | 1.2 | -7
CN(Cc1nc(-c2ccccn2)no1)S(=O)(=O)c1ccc(Cl)cc1 | -7 | 1.1 | 98 | 0.91 | 5
O=C(COc1ccccc1Cl)NCc1ccncc1 | 2 | 1 | 100 | 1.3 | -17
CCC(Sc1nc2ccccc2c(=O)n1CC1CCCO1)C(=O)NCc1cccnc1 (stereo not drawn) | -5 | 1 | 97 | 0.99 | -6
Cc1ccc(C)c(NCC(O)c2ccccc2)c1 (stereo not drawn) | -4 | 1 | 105 | 1.1 | 9
CCc1ccc(-c2cc(-c3n[nH]c(=S)n3CC)c3ccccc3n2)cc1 | 64* | 0.4 | 122 | 1.4 | 27
Oc1ccc(-c2cn3cc(C(F)(F)F)ccc3n2)cc1 | 95* | 0.1 | 98 | 13* | 229*
CCOC(=O)c1ccc(N=c2scc(C)n2CC)cc1 | 14 | 0.9 | 124 | 4.3* | 90
COc1ccc(C2NN=C(c3ccc(C)cc3)S2)cc1OC (stereo not drawn) | 79* | 0.2 | 136* | 3.5* | 164*
O=C(N/N=C/c1c[nH]c2ccccc12)c1cc(-c2ccccc2)n[nH]1 | 4 | 1 | 103 | 0.54 | -7
COc1ccc(-c2cc(C(=O)N3CCN(c4ccccc4)CC3)c3ccccc3n2)cc1 | 64* | 0.4 | 105 | 1.1 | -75
Cc1ccc(Oc2ccc(-c3nnc(-c4ccccc4)o3)cc2[N+](=O)[O-])cc1C | -1 | 1 | 111 | 1.1 | -19
c1cnc2nc(-c3ccc4c(c3)OCO4)cn2c1 | 55* | 0.4 | 136* | 2.2 | 62
COCCCn1cnc2oc3nc4ccccc4nc3c2c1=O | 12 | 0.9 | 141* | 2.3 | 166*
CCOCCCNc1ccc(-c2ccccc2)nn1 | 20 | 0.8 | 140* | 2.5 | 71
Cc1cccc(N2C(=O)CC(c3ccc(F)cc3)C3=C2COC3=O)c1 (stereo not drawn) | -2 | 1 | 92 | 1.1 | 7
SMILES | FLuc inhib CS | FLuc act counter | STAT1 activator | NF-kB neuron act | APP 5'UTR act
COc1cccc(-c2cn3nc(C)c(C)nc3n2)c1 | 22 | 0.8 | 127 | 2.7 | 141*
O=C(Nc1ccccn1)c1ccc2c(c1)OCO2 | 47 | 0.5 | 125 | 2.7 | 99
COc1ccc(O)c(-c2cc(-c3cccc(Br)c3)n[nH]2)c1 | -2 | 1 | 102 | 3.4* | 85
O=C(c1ccccc1)n1c(=S)nc2ccccn21 | 94* | 0.1 | nt | nt | nt
Fc1ccc2c(Cl)c(-c3nnc(-c4cccs4)o3)sc2c1 | 34 | 0.7 | 118 | 2.3 | 146*
CC(C)(C)N1CSC(=S)N(Cc2ccccc2)C1 | -7 | 1.1 | 99 | 4.5* | -14
c1ccc(Cn2ccc(-c3cnc(-c4ccccc4)s3)n2)cc1 | 44 | 0.6 | 142* | 6.8* | 125
COCC(=O)Nc1nc2ccc(C)cc2s1 | 47 | 0.5 | 128 | 3.7* | 95
